The structures appear in SMILES notation. Calls of active or inactive are those of the source. The calls are words filed in the database; no cut-off is given here.

Assay [1] has as its system Geobacillus stearothermophilus. Kind of assay: Antibacterial activity against Bacillus stearothermophilus NCA 1518 after 24 hrs by disk diffusion assay. It counts as functional, organism-based. The essentials:
(§1)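 Sterile 6 mm filter-paper disc bearing sample set in the centre of a Petri dish of 15 ml plate count agar. Overlaid with 3 ml soft nutrient agar (nutrient broth + 0.7% agar) seeded with 1% of a 16–18 h culture of the test strain. Read-out is the diameter of the growth-free zone around the disc.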
For orientation: Agar diffusion results depend on both activity and mobility in agar.

Assay [2] has as its system Staphylococcus aureus. The experiment in a line: Antibacterial activity against Staphylococcus aureus T-AQ 49/YF29 after 24 hrs by disk diffusion assay. It counts as functional, organism-based. The essentials:
as §1

Assay [3] has as its system Pseudomonas putida. Kind of assay: Antibacterial activity against Pseudomonas putida T-AQ 18/YF18 after 24 hrs by disk diffusion assay. It is filed as functional, organism-based. The method, boiled down:
as §1

Assay [4] deals with Salmonella typhimurium. The experiment in a line: Antibacterial activity against Salmonella Typhimurium NCIB 10248 after 24 hrs by disk diffusion assay. The note with it: Salmonella enterica subsp. enterica serovar Typhimurium. It is filed as functional, organism-based. The essentials: as §1
Assay [5] relates to Bacillus subtilis. Kind of assay: Antibacterial activity against Bacillus subtilis NCIB 3610 after 24 hrs by disk diffusion assay. It counts as functional, organism-based. The essentials:
as §1

Assay [6] has as its system Escherichia coli. The experiment in a line: Antibacterial activity against Escherichia coli B74-1 after 24 hrs by disk diffusion assay. It counts as functional, organism-based. The essentials:
as §1

For assay [7], the system named is Bacillus cereus. Kind of assay: Antibacterial activity against Bacillus cereus NCIB 3329 after 24 hrs by disk diffusion assay. It counts as functional, organism-based. The method, boiled down:
as §1

The subject of assay [8] is Pseudomonas aeruginosa. The experiment in a line: Antibacterial activity against Pseudomonas aeruginosa ATCC 10145 after 24 hrs by disk diffusion assay. It counts as functional, organism-based. The essentials: as §1
Assay [9] deals with Enterococcus faecalis. Kind of assay: Antibacterial activity against Streptococcus faecalis NCIB 775 after 24 hrs by disk diffusion assay. It is filed as functional, organism-based. The method, boiled down: as §1
Assay [10] relates to Glycine max. Kind of assay: Inhibition of soybean 15-LOX at 4 uM. The method, boiled down:
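15-lipoxygenase assay run by a literature method with arachidonic acid (40 μM) as substrate.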

For `CC/C=C\C/C=C\C/C=C\C/C=C\CCCCC(=O)O`, the outcome in assay [1], in assay [2], in [3], in assay [4], in assay [5] and in [6] was Active. In addition, the result in [7], in assay [8] and in [9] was Active.

As for `CCCCCC#CCC#CCC#CCC#CCCCC(=O)O`, the inhibition – broadly, the drop in the measured response relative to a control, in per cent – in assay [10] came out at 95%.

These data come from ChEMBL document CHEMBL1148178, “Dicranin, an antimicrobial and 15-lipoxygenase inhibitor from the moss Dicranum scoparium” (1993).
